Measurements as given in paper PMC4981430 (Neuropharmacology, 2016).
Where two headings read alike, the source gives them in different places.

Key:
α2β3γ2 GABAARs [1] = target: T1, α2β3γ2 GABAARs (Rattus norvegicus, UniProt P18508+P23576); test: [3H]flunitrazepam binding to membranes of transfected HEK293 cells, α2β3γ2
α2β3γ2 GABAARs [2] = target: T1, α2β3γ2 GABAARs; test: Whole-cell patch-clamp, potentiation of GABA; type: cell-based; conditions: for Emax: HEK293, read-out: Electrophysiology Emax (potentiation)
α3β3γ2 GABAARs = α3β3γ2 GABAARs (Rattus norvegicus, UniProt P18508+P20236); test: Whole-cell patch-clamp, potentiation of GABA; type: cell-based
Chain of α3β3γ2 GABAARs (P20236 29-493): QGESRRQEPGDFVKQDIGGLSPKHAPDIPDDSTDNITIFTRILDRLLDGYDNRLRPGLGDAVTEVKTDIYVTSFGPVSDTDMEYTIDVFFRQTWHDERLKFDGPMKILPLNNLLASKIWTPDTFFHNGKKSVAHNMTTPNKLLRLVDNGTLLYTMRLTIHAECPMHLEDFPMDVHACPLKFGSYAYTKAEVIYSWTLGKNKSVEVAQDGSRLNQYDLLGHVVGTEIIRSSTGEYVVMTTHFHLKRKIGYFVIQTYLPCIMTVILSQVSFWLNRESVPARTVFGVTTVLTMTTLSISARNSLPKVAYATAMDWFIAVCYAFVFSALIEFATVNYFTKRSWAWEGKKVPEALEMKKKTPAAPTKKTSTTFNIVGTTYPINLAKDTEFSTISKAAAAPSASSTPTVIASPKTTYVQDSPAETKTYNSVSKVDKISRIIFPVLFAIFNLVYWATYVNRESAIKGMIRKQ
Chain of α3β3γ2 GABAARs (P63079 26-473 partner): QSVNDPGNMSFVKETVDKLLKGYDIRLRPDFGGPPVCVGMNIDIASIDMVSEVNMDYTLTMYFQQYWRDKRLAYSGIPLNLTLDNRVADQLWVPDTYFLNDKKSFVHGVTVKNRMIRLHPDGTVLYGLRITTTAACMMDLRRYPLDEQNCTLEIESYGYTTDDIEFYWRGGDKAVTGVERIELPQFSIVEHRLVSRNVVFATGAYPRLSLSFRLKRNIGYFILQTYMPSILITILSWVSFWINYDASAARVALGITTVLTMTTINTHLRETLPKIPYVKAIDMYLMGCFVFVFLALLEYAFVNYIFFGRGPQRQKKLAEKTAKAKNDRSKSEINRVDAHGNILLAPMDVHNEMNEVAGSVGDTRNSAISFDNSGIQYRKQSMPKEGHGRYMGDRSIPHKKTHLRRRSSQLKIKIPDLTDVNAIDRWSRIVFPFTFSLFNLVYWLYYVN
Chain of α3β3γ2 GABAARs (P18508 39-466): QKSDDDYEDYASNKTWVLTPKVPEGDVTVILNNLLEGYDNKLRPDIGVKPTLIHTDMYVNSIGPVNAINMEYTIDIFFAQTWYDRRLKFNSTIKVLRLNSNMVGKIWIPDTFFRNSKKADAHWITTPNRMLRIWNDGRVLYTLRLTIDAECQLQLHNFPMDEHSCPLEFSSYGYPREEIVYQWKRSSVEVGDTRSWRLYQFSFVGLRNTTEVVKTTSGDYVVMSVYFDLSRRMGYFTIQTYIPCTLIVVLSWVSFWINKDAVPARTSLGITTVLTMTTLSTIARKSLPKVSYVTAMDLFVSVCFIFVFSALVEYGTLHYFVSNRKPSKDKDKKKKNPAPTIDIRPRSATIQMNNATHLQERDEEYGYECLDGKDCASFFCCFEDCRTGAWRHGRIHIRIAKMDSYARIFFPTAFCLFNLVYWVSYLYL

α1β2γ2 GABAARs [3] = target: T2, α1β2γ2 GABAARs (Rattus norvegicus, UniProt P18508+P62813); test: [3H]flunitrazepam binding to membranes of transfected HEK293 cells, α1β2γ2
T2 sequence (P62813 28-455): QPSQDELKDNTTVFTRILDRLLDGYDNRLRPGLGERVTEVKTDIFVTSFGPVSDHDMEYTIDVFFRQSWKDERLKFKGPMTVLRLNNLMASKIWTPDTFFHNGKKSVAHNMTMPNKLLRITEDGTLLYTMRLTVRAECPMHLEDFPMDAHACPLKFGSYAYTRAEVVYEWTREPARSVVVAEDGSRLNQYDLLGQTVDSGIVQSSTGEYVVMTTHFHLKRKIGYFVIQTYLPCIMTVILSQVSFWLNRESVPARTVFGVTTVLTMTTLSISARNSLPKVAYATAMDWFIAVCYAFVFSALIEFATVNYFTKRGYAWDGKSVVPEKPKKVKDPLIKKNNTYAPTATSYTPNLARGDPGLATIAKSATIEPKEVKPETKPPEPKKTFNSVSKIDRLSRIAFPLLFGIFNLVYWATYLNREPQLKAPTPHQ
T2 sequence (P63138 25-474 partner limits assumed): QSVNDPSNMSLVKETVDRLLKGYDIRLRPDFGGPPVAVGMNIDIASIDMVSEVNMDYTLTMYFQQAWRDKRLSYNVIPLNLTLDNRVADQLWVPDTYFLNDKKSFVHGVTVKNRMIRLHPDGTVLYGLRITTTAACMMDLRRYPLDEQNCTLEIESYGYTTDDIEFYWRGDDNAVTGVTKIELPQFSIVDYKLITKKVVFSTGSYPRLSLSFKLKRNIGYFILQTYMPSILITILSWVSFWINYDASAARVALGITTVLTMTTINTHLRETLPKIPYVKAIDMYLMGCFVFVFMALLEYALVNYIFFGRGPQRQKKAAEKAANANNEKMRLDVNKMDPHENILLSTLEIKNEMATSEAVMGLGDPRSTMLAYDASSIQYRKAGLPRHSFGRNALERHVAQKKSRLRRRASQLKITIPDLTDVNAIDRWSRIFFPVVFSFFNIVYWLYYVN
T2 sequence (P18508 39-466): as the sequence (P18508 39-466) above

α5β2γ2 GABAARs = α5β2γ2 GABAARs (Rattus norvegicus, UniProt P18508+P19969); test: Whole-cell patch-clamp, potentiation of GABA; type: cell-based; conditions: for Emax: HEK293, read-out: Electrophysiology Emax (potentiation)
Chain of α5β2γ2 GABAARs (P19969 32-464 limits assumed): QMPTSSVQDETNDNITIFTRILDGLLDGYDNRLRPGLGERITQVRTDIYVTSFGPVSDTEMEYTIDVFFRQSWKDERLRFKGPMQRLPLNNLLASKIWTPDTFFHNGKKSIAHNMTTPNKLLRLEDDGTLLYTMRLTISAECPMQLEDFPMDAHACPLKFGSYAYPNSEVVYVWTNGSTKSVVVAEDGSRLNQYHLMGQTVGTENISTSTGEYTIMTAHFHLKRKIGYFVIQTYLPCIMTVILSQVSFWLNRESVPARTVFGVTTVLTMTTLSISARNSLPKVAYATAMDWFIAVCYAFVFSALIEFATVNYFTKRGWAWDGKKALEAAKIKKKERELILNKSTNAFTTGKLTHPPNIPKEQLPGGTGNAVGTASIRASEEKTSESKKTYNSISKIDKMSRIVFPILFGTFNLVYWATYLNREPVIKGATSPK
Chain of α5β2γ2 GABAARs (P63138 25-474 partner limits assumed): as the sequence (P63138 25-474 partner limits assumed) above
Chain of α5β2γ2 GABAARs (P18508 39-466): as the sequence (P18508 39-466) above

human GABAARs = human GABAARs in Xenopus laevis oocytes; ref Hammer et al., 2015; cited from earlier work
[4] = test system: α1β2γ2, α2β3γ2, α3β3γ2 and α5β2γ2 GABAARs; test: Whole-cell patch-clamp in HEK293 cells, statements across the GABAAR subtypes; type: cell-based, rat; conditions: up to 3 μM for DZP, and 20 μM for CBZ and NDMC
α1β2γ2 GABAARs [5] = target: T2, α1β2γ2 GABAARs; test: Whole-cell patch-clamp, potentiation of GABA; type: cell-based; conditions: for Emax: HEK293, read-out: Electrophysiology Emax (potentiation)
[6] = test system: locomotor activity of mice; test: Locomotor activity in the open field test; type: in vivo, mouse
[7] = test system: CCI model of neuropathic pain, mechanical hyperalgesia; test: Mechanical hyperalgesia; type: in vivo, mouse; conditions: GABAAR α1(H→R) point-mutated mice, von-Frey filament stimulation, p.o.
Method in brief: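 Left sciatic nerve constricted proximal to the trifurcation with three loose 5-0 silk ligatures. Mice 7–10 weeks old, both sexes, wild-type or α1(H→R) point-mutated, tested blinded 7–14 days later. Dosing p.o. as a suspension in 0.9% saline/1% Tween80. Paw withdrawal threshold measured with electronic von Frey filament #7, 3–4 readings per time point. Expressed as %MPE using pre-CCI and pre-drug thresholds.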

[8] = test system: recombinant α2β3γ2 GABAARs; conditions: cited from earlier work; for Potentiation of recombinant α2β3γ2 GABAARs, relative to chlordiazepoxide: % of that of chlordiazepoxide, ref Atack et al.

T1 sequence (P23576 29-451): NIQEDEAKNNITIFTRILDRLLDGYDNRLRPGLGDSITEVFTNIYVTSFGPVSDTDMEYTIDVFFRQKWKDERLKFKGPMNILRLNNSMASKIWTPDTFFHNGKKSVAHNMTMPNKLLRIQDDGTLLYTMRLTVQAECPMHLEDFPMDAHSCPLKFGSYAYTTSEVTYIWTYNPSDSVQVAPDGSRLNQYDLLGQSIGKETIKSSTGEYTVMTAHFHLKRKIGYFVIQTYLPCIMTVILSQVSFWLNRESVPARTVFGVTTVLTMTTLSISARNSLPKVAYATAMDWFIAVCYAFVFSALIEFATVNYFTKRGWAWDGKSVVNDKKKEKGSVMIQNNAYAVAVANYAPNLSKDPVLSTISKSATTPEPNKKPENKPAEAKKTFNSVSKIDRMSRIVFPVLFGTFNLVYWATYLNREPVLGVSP
T1 sequence (P63079 26-473 partner): as the sequence (P63079 26-473 partner) above
T1 sequence (P18508 39-466): as the sequence (P18508 39-466) above

CN1C(=O)CC(=O)N(c2ccccc2)c2cc(Cl)ccc21 [CBZ, clobazam]
IC50 (α2β3γ2 GABAARs [1]): 390 ± 80 nM
EC50 (α2β3γ2 GABAARs [2]): 390 ± 190 nM
Emax (α2β3γ2 GABAARs [2]): 134 ± 16%
α2/α1 selectivity (α2β3γ2 GABAARs [2]; determined as Emax(α2)/Emax(α1)): 0.78 ± 0.12
EC50 (α3β3γ2 GABAARs): 1100 ± 320 nM
IC50 (α1β2γ2 GABAARs [3]): 430 ± 130 nM
EC50 (α5β2γ2 GABAARs): 500 ± 120 nM
Emax (α5β2γ2 GABAARs): 157 ± 11%
α2/α1 selectivity ratio (human GABAARs): 1.02 ± 0.05
Direct activation of GABAAR currents [4]: did not directly activate GABAAR currents
EC50 (α1β2γ2 GABAARs [5]): 610 ± 200 nM
Emax (α1β2γ2 GABAARs [5]): 171 ± 17%

CN1C(=O)CN=C(c2ccccc2)c2cc(Cl)ccc21 [DZP, diazepam]
Emax (α2β3γ2 GABAARs [2]): 123 ± 11%
Electrophysiology Emax (potentiation) (α3β3γ2 GABAARs; α3β3γ2, GABA at EC10, mean ± SD): 227 ± 15%
Dose at which reduction in locomotor activity reached statistical significance ([6]; 129X1/SvJ mice, p.o., 72-120 min): ≥ 10 mg/kg
Effect on locomotor activity ([6]; C57BL/6J mice, 3, 10 and 30 mg kg−1 p.o., 72-120 min): dose-dependent reduction in locomotor activity
Dose at which reduction in locomotor activity reached statistical significance ([6]; C57BL/6J mice, p.o., 72-120 min): 1 mg/kg
Effect on locomotor activity in HRRR mice ([6]; HRRR triple point-mutated mice (only α1GABAARs BDZ-sensitive), 3–10 mg kg−1 p.o.): completely suppressed
Effect on locomotor activity in RHRR mice ([6]; RHRR triple point-mutated mice (only α2GABAARs BDZ-sensitive), p.o.): increased locomotion
Dose reducing locomotor activity in RRRR mice ([6]; quadruple point-mutated RRRR mice, p.o.): ≥ 30 mg/kg
ED50 sedation ([6]; triple (H→R) point-mutated mice, only α1GABAARs BDZ-sensitive, p.o.): 0.59 ± 0.08 mg/kg
ED50 antihyperalgesia [7]: 3.4 ± 1.3 mg/kg
Emax (α5β2γ2 GABAARs): 100 ± 6.4%
Direct activation of GABAAR currents [4]: did not directly activate GABAAR currents
Emax (α1β2γ2 GABAARs [5]): 141 ± 17%

Cn1ncnc1COc1nn2c(-c3cc(F)ccc3F)nnc2cc1C(C)(C)C [L-838,417]
Potentiation of recombinant α2β3γ2 GABAARs ([8]; ref McKernan et al., 2000): about 40%

CCn1ncnc1COc1nn2c(-c3ccccc3F)nnc2cc1C(C)(C)C [TPA023, 7-(1,1-Dimethylethyl)-6-(2-ethyl-2H-1,2,4-triazol-3-ylmethoxy)-3-(2-fluor ophenyl)-1,2,4-triazolo[4,3-b]pyridazine]
Potentiation of recombinant α2β3γ2 GABAARs, relative to chlordiazepoxide [8]; 2006: 11%

CC(C)(O)c1cnn2c(-c3ccc(F)c(-c4c(F)cccc4C#N)c3)cnc2n1 [TPA023B]
Potentiation of recombinant α2β3γ2 GABAARs, relative to chlordiazepoxide [8]; 2011: 38%
